We go through eight molecules from article PMC3947313 (Journal of neurochemistry, 2013).

One data set relates to ERK2-pT202pY204. As to the kind of experiment: Enzyme-coupled. It counts as biochemical. Particulars: for decrease of kcat/Km (activity) toward phospho-ERK protein: STEP variant compared to wild-type STEP; for effect of mutation on activity toward phospho-ERK protein (in words): compared to the respective wild-type phosphatase. The essentials:
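Phospho-ERK2 protein was prepared using ERK2 and MEK1 expression plasmids. Initial rates were fitted to Michaelis-Menten for Km and kcat. At substrate << Km, kcat/Km came from first-order progress-curve fitting. Values are mean ± standard error.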

In data set [1] the test system is ERK pT202pY204 phospho-peptide. It counts as biochemical. Particulars: compared to wild-type STEP. An outline of the steps: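 Synthetic, HPLC-purified Tyr(P)-containing peptides were dephosphorylated at 37°C in 50 mM succinic buffer (pH 6.0), 1 mM EDTA and 2 mM DTT, ionic strength 0.15 M (NaCl). Released phosphate was measured with BIOMOL Green at 620 nm. Hydrolysis was also followed continuously by tyrosine fluorescence (excitation 280 nm, emission 305 nm). Michaelis-Menten fits gave kinetic parameters (mean ± standard error).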

B1: STEP: purified striatal-enriched protein tyrosine phosphatase (human PTPN5), wild type (protein, UniProt P54829 1-565, looked up)
Tyrosine-protein phosphatase …: MNYEGARSERENHAADDSEGGALDMCCSERLPGLPQPIVMEALDEAEGLQDSQREMPPPPPPSPPSDPAQKPPPRGAGSHSLTVRSSLCLFAASQFLLACGVLWFSGYGHIWSQNATNLVSSLLTLLKQLEPTAWLDSGTWGVPSLLLVFLSVGLVLVTTLVWHLLRTPPEPPTPLPPEDRRQSVSRQPSFTYSEWMEEKIEDDFLDLDPVPETPVFDCVMDIKPEADPTSLTVKSMGLQERRGSNVSLTLDMCTPGCNEEGFGYLMSPREESAREYLLSASRVLQAEELHEKALDPFLLQAEFFEIPMNFVDPKEYDIPGLVRKNRYKTILPNPHSRVCLTSPDPDDPLSSYINANYIRGYGGEEKVYIATQGPIVSTVADFWRMVWQEHTPIIVMITNIEEMNEKCTEYWPEEQVAYDGVEITVQKVIHTEDYRLRLISLKSGTEERGLKHYWFTSWPDQKTPDRAPPLLHLVREVEEAAQQEGPHCAPIIVHCSAGIGRTGCFIATSICCQQLRQEGVVDILKTTCQLRQDRGGMIQTCEQYQFVHHVMSLYEKQLSHQSPE
As for B1, the “kcat of ERK-pT202pY204 dephosphorylation” value with ERK2-pT202pY204 (pH 7.0, 25°C, initial rates fitted to Michaelis-Menten, OD360) was found to be 0.78 s^−1.

B2: R242A: STEP KIM mutant R242A (protein, UniProt P54829 1-565, looked up, variant R242A)
Tyrosine-protein phosphatase …: MNYEGARSERENHAADDSEGGALDMCCSERLPGLPQPIVMEALDEAEGLQDSQREMPPPPPPSPPSDPAQKPPPRGAGSHSLTVRSSLCLFAASQFLLACGVLWFSGYGHIWSQNATNLVSSLLTLLKQLEPTAWLDSGTWGVPSLLLVFLSVGLVLVTTLVWHLLRTPPEPPTPLPPEDRRQSVSRQPSFTYSEWMEEKIEDDFLDLDPVPETPVFDCVMDIKPEADPTSLTVKSMGLQEARGSNVSLTLDMCTPGCNEEGFGYLMSPREESAREYLLSASRVLQAEELHEKALDPFLLQAEFFEIPMNFVDPKEYDIPGLVRKNRYKTILPNPHSRVCLTSPDPDDPLSSYINANYIRGYGGEEKVYIATQGPIVSTVADFWRMVWQEHTPIIVMITNIEEMNEKCTEYWPEEQVAYDGVEITVQKVIHTEDYRLRLISLKSGTEERGLKHYWFTSWPDQKTPDRAPPLLHLVREVEEAAQQEGPHCAPIIVHCSAGIGRTGCFIATSICCQQLRQEGVVDILKTTCQLRQDRGGMIQTCEQYQFVHHVMSLYEKQLSHQSPE
For the molecule B2, the “decrease of kcat/Km (activity) toward phospho-ERK protein” value (from here on “decrease of kcat/Km”) with ERK2-pT202pY204 (pH 7.0, 25°C) came out at 4 fold.

B3: L251A: STEP KIM mutant L251A (protein, UniProt P54829 1-565, looked up, variant L251A)
Tyrosine-protein phosphatase …: MNYEGARSERENHAADDSEGGALDMCCSERLPGLPQPIVMEALDEAEGLQDSQREMPPPPPPSPPSDPAQKPPPRGAGSHSLTVRSSLCLFAASQFLLACGVLWFSGYGHIWSQNATNLVSSLLTLLKQLEPTAWLDSGTWGVPSLLLVFLSVGLVLVTTLVWHLLRTPPEPPTPLPPEDRRQSVSRQPSFTYSEWMEEKIEDDFLDLDPVPETPVFDCVMDIKPEADPTSLTVKSMGLQERRGSNVSLTADMCTPGCNEEGFGYLMSPREESAREYLLSASRVLQAEELHEKALDPFLLQAEFFEIPMNFVDPKEYDIPGLVRKNRYKTILPNPHSRVCLTSPDPDDPLSSYINANYIRGYGGEEKVYIATQGPIVSTVADFWRMVWQEHTPIIVMITNIEEMNEKCTEYWPEEQVAYDGVEITVQKVIHTEDYRLRLISLKSGTEERGLKHYWFTSWPDQKTPDRAPPLLHLVREVEEAAQQEGPHCAPIIVHCSAGIGRTGCFIATSICCQQLRQEGVVDILKTTCQLRQDRGGMIQTCEQYQFVHHVMSLYEKQLSHQSPE
For the molecule B3, in the data set on ERK2-pT202pY204 (pH 7.0, 25°C), the “decrease of kcat/Km” value is listed as 7 fold.

B4: R243A: STEP KIM mutant R243A (protein, UniProt P54829 1-565, looked up, variant R243A)
Tyrosine-protein phosphatase …: MNYEGARSERENHAADDSEGGALDMCCSERLPGLPQPIVMEALDEAEGLQDSQREMPPPPPPSPPSDPAQKPPPRGAGSHSLTVRSSLCLFAASQFLLACGVLWFSGYGHIWSQNATNLVSSLLTLLKQLEPTAWLDSGTWGVPSLLLVFLSVGLVLVTTLVWHLLRTPPEPPTPLPPEDRRQSVSRQPSFTYSEWMEEKIEDDFLDLDPVPETPVFDCVMDIKPEADPTSLTVKSMGLQERAGSNVSLTLDMCTPGCNEEGFGYLMSPREESAREYLLSASRVLQAEELHEKALDPFLLQAEFFEIPMNFVDPKEYDIPGLVRKNRYKTILPNPHSRVCLTSPDPDDPLSSYINANYIRGYGGEEKVYIATQGPIVSTVADFWRMVWQEHTPIIVMITNIEEMNEKCTEYWPEEQVAYDGVEITVQKVIHTEDYRLRLISLKSGTEERGLKHYWFTSWPDQKTPDRAPPLLHLVREVEEAAQQEGPHCAPIIVHCSAGIGRTGCFIATSICCQQLRQEGVVDILKTTCQLRQDRGGMIQTCEQYQFVHHVMSLYEKQLSHQSPE
Take B4: the “decrease of kcat/Km” value in the data set with ERK2-pT202pY204 (pH 7.0, 25°C) was 6 fold.

B5: Q462H: STEP WPD-loop mutant Q462H (protein, UniProt P54829 1-565, looked up, variant Q462H)
Tyrosine-protein phosphatase …: MNYEGARSERENHAADDSEGGALDMCCSERLPGLPQPIVMEALDEAEGLQDSQREMPPPPPPSPPSDPAQKPPPRGAGSHSLTVRSSLCLFAASQFLLACGVLWFSGYGHIWSQNATNLVSSLLTLLKQLEPTAWLDSGTWGVPSLLLVFLSVGLVLVTTLVWHLLRTPPEPPTPLPPEDRRQSVSRQPSFTYSEWMEEKIEDDFLDLDPVPETPVFDCVMDIKPEADPTSLTVKSMGLQERRGSNVSLTLDMCTPGCNEEGFGYLMSPREESAREYLLSASRVLQAEELHEKALDPFLLQAEFFEIPMNFVDPKEYDIPGLVRKNRYKTILPNPHSRVCLTSPDPDDPLSSYINANYIRGYGGEEKVYIATQGPIVSTVADFWRMVWQEHTPIIVMITNIEEMNEKCTEYWPEEQVAYDGVEITVQKVIHTEDYRLRLISLKSGTEERGLKHYWFTSWPDHKTPDRAPPLLHLVREVEEAAQQEGPHCAPIIVHCSAGIGRTGCFIATSICCQQLRQEGVVDILKTTCQLRQDRGGMIQTCEQYQFVHHVMSLYEKQLSHQSPE
As for B5, in the data set on ERK2-pT202pY204, the “effect of mutation on activity toward phospho-ERK protein (in words)” value is “increase”. Besides, in data set [1], the “effect of mutation on Km for the phospho-ERK-peptide (in words)” value was “significantly lower”.

B6: E543: STEP Q-loop mutant, conserved E543 mutated to arginine (protein, UniProt P54829 1-565, looked up, variant E543R)
Tyrosine-protein phosphatase …: MNYEGARSERENHAADDSEGGALDMCCSERLPGLPQPIVMEALDEAEGLQDSQREMPPPPPPSPPSDPAQKPPPRGAGSHSLTVRSSLCLFAASQFLLACGVLWFSGYGHIWSQNATNLVSSLLTLLKQLEPTAWLDSGTWGVPSLLLVFLSVGLVLVTTLVWHLLRTPPEPPTPLPPEDRRQSVSRQPSFTYSEWMEEKIEDDFLDLDPVPETPVFDCVMDIKPEADPTSLTVKSMGLQERRGSNVSLTLDMCTPGCNEEGFGYLMSPREESAREYLLSASRVLQAEELHEKALDPFLLQAEFFEIPMNFVDPKEYDIPGLVRKNRYKTILPNPHSRVCLTSPDPDDPLSSYINANYIRGYGGEEKVYIATQGPIVSTVADFWRMVWQEHTPIIVMITNIEEMNEKCTEYWPEEQVAYDGVEITVQKVIHTEDYRLRLISLKSGTEERGLKHYWFTSWPDQKTPDRAPPLLHLVREVEEAAQQEGPHCAPIIVHCSAGIGRTGCFIATSICCQQLRQEGVVDILKTTCQLRQDRGGMIQTCRQYQFVHHVMSLYEKQLSHQSPE
For B6, the “effect of mutation on activity toward phospho-ERK protein (in words)” value in the data set on ERK2-pT202pY204 is listed as “no effect”.

B7: L249A: STEP KIM mutant L249A (protein, UniProt P54829 1-565, looked up, variant L249A)
Tyrosine-protein phosphatase …: MNYEGARSERENHAADDSEGGALDMCCSERLPGLPQPIVMEALDEAEGLQDSQREMPPPPPPSPPSDPAQKPPPRGAGSHSLTVRSSLCLFAASQFLLACGVLWFSGYGHIWSQNATNLVSSLLTLLKQLEPTAWLDSGTWGVPSLLLVFLSVGLVLVTTLVWHLLRTPPEPPTPLPPEDRRQSVSRQPSFTYSEWMEEKIEDDFLDLDPVPETPVFDCVMDIKPEADPTSLTVKSMGLQERRGSNVSATLDMCTPGCNEEGFGYLMSPREESAREYLLSASRVLQAEELHEKALDPFLLQAEFFEIPMNFVDPKEYDIPGLVRKNRYKTILPNPHSRVCLTSPDPDDPLSSYINANYIRGYGGEEKVYIATQGPIVSTVADFWRMVWQEHTPIIVMITNIEEMNEKCTEYWPEEQVAYDGVEITVQKVIHTEDYRLRLISLKSGTEERGLKHYWFTSWPDQKTPDRAPPLLHLVREVEEAAQQEGPHCAPIIVHCSAGIGRTGCFIATSICCQQLRQEGVVDILKTTCQLRQDRGGMIQTCEQYQFVHHVMSLYEKQLSHQSPE
On to B7, for which the “decrease of kcat/Km” value with ERK2-pT202pY204 (pH 7.0, 25°C) came to 2.5 fold.

B8: STEP (R242 and R243): STEP with combined mutation of R242 and R243 to alanine (protein, UniProt P54829 1-565, looked up, variant R242A R243A)
Tyrosine-protein phosphatase …: MNYEGARSERENHAADDSEGGALDMCCSERLPGLPQPIVMEALDEAEGLQDSQREMPPPPPPSPPSDPAQKPPPRGAGSHSLTVRSSLCLFAASQFLLACGVLWFSGYGHIWSQNATNLVSSLLTLLKQLEPTAWLDSGTWGVPSLLLVFLSVGLVLVTTLVWHLLRTPPEPPTPLPPEDRRQSVSRQPSFTYSEWMEEKIEDDFLDLDPVPETPVFDCVMDIKPEADPTSLTVKSMGLQEAAGSNVSLTLDMCTPGCNEEGFGYLMSPREESAREYLLSASRVLQAEELHEKALDPFLLQAEFFEIPMNFVDPKEYDIPGLVRKNRYKTILPNPHSRVCLTSPDPDDPLSSYINANYIRGYGGEEKVYIATQGPIVSTVADFWRMVWQEHTPIIVMITNIEEMNEKCTEYWPEEQVAYDGVEITVQKVIHTEDYRLRLISLKSGTEERGLKHYWFTSWPDQKTPDRAPPLLHLVREVEEAAQQEGPHCAPIIVHCSAGIGRTGCFIATSICCQQLRQEGVVDILKTTCQLRQDRGGMIQTCEQYQFVHHVMSLYEKQLSHQSPE
Consider B8, for which the “effect of combined R-to-A mutation on ERK dephosphorylation (in words)” value in the data set with ERK2-pT202pY204 (compared to single R-to-A mutations of STEP) is “did not promote a further decrease”.
